ChEMBL document CHEMBL2040734, “Benzothiazoles: search for anticancer agents” (2012)

Assays:
Format in all cases: functional
NCI-H322M = assay: Growth inhibition of human NCI-H322M cells after 48 hrs by sulforhodamine B assay; conditions: for CC50: read-out: LC50 (the source's name)
Outline: (§1)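 Adherent NCI-60 lines were grown in RPMI 1640 with 5% FBS and 2 mM L-glutamine, plated at 5000–40,000 cells/well and preincubated 24 h. They were then exposed to five concentrations (0.01–100 µM, from a DMSO stock) for 48 h at 37 °C, 5% CO2. Cells were fixed with cold TCA (10% final, 60 min, 4 °C) and stained with 0.4% SRB. Dye was solubilized in 10 mM Tris base and A515 read. GI50 was derived from time-zero, control and treated absorbances.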

UACC-62 [1] = assay: Cytotoxicity against human UACC62 cells assessed as cell growth at 100 uM after 48 hrs by sulforhodamine B assay; conditions: UACC-62, 48 h, read-out: Activity
OVCAR-8 = assay: Cytotoxicity against human OVCAR8 cells assessed as cell growth at 1 uM after 48 hrs by sulforhodamine B assay; conditions: OVCAR-8, 48 h, read-out: Activity
SK-MEL-2 = assay: Growth inhibition of human SK-MEL-2 cells after 48 hrs by sulforhodamine B assay; conditions: SK-MEL-2, 48 h; outline: as §1
HCT-116 [2] = assay: Growth inhibition of human HCT116 cells after 48 hrs by sulforhodamine B assay; conditions: HCT-116, 48 h; for CC50: read-out: LC50 (the source's name); outline: as §1
SW-620 = assay: Cytotoxicity against human SW620 cells assessed as cell growth at 1 uM after 48 hrs by sulforhodamine B assay; conditions: SW-620, 48 h, read-out: Activity
HCT-116 [3] = assay: Cytotoxicity against human HCT116 cells assessed as cell growth at 10 uM after 48 hrs by sulforhodamine B assay; conditions: HCT-116, 48 h, read-out: Activity
Outline: (§2)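 Five-dose NCI panel run at 0.01, 0.1, 1, 10 and 100 µM. Cells were in RPMI 1640 with 5% FBS and 2 mM L-glutamine, seeded at 5000–40,000 cells/well and pre-incubated 24 h. Drug was diluted from a DMSO stock into medium with 50 µg/ml gentamicin. Exposure was 48 h at 37 °C, 5% CO2. Cells were fixed with cold TCA and stained with 0.4% SRB, read at 515 nm. Percent growth came from time-zero, control and test absorbances.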

UACC-62 [4] = assay: Growth inhibition of human UACC62 cells after 48 hrs by sulforhodamine B assay; conditions: UACC-62, 48 h; for CC50: read-out: LC50 (the source's name); outline: as §1
MDA-MB-468 = assay: Growth inhibition of human MDA-MB-468 cells after 48 hrs by sulforhodamine B assay; conditions: MDA-MB-468, 48 h; for CC50: read-out: LC50 (the source's name); outline: as §1
U-251 = assay: Cytotoxicity against human U251 cells assessed as cell growth at 100 uM after 48 hrs by sulforhodamine B assay; conditions: U-251, 48 h, read-out: Activity
HCT-116 [5] = assay: Cytotoxicity against human HCT116 cells assessed as cell growth at 0.01 uM after 48 hrs by sulforhodamine B assay; conditions: HCT-116, 48 h, read-out: Activity; outline: as §2
SK-MEL-5 = assay: Cytotoxicity against human SK-MEL-5 cells assessed as cell growth at 100 uM after 48 hrs by sulforhodamine B assay; conditions: SK-MEL-5, 48 h, read-out: Activity
OVCAR-3 = assay: Cytotoxicity against human OVCAR3 cells assessed as cell growth at 10 uM after 48 hrs by sulforhodamine B assay; conditions: OVCAR-3, 48 h, read-out: Activity
HCC 2998 = assay: Growth inhibition of human HCC2998 cells after 48 hrs by sulforhodamine B assay; conditions: HCC 2998, 48 h; for CC50: read-out: LC50 (the source's name); outline: as §1
MOLT-4 = assay: Cytotoxicity against human MOLT4 cells assessed as cell growth at 100 uM after 48 hrs by sulforhodamine B assay; conditions: MOLT-4, 48 h, read-out: Activity
T47D = assay: Cytotoxicity against human T47D cells assessed as cell growth at 100 uM after 48 hrs by sulforhodamine B assay; conditions: read-out: Activity
A498 = assay: Cytotoxicity against human A498 cells assessed as cell growth at 10 '-5 M after 48 hrs by sulforhodamine B assay; conditions: A498, 48 h, read-out: Activity
Outline: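 Primary NCI-60 single-dose screen at 10 µM. Cells were grown in RPMI 1640 with 5% FBS and 2 mM L-glutamine and plated 24 h before drug addition. Compound was solubilized in DMSO, then exposed for 48 h at 37 °C under 5% CO2. Cells were TCA-fixed and stained with SRB, and absorbance was read at 515 nm. Growth was expressed relative to time-zero and untreated controls.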

Malme-3M [6] = assay: Cytotoxicity against human MALME-3M cells assessed as cell growth at 0.1 uM after 48 hrs by sulforhodamine B assay; conditions: read-out: Activity
SK-MEL-28 = assay: Cytotoxicity against human SK-MEL-28 cells assessed as cell growth at 0.1 uM after 48 hrs by sulforhodamine B assay; conditions: SK-MEL-28, 48 h, read-out: Activity
Malme-3M [7] = assay: Cytotoxicity against human MALME-3M cells assessed as cell growth at 0.01 uM after 48 hrs by sulforhodamine B assay; conditions: read-out: Activity
EKVX = assay: Cytotoxicity against human EKVX cells assessed as cell growth at 1 uM after 48 hrs by sulforhodamine B assay; conditions: read-out: Activity; outline: as §2
ACHN = assay: Cytotoxicity against human ACHN cells assessed as cell growth at 0.1 uM after 48 hrs by sulforhodamine B assay; conditions: read-out: Activity
Outline: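 NCI-60 five-dose screen. Cells were grown in RPMI 1640 with 5% FBS and 2 mM L-glutamine and preincubated 24 h. Compound (DMSO stock) was tested at 0.01, 0.1, 1, 10 and 100 µM for 48 h at 37 °C. Cells were fixed in situ with cold TCA (final 10%) and stained with 0.4% SRB. A515 was read, and percent growth was calculated against time-zero and control plates.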

RPMI-8226 = assay: Growth inhibition of human RPMI8226 cells after 48 hrs by sulforhodamine B assay; conditions: RPMI-8226, 48 h; for CC50: read-out: LC50 (the source's name)
Outline: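 Leukemia suspension lines were grown in RPMI 1640 with 5% FBS and 2 mM L-glutamine and plated at 5000–40,000 cells/well with 24 h preincubation. They were treated at 0.01, 0.1, 1, 10 and 100 µM (DMSO stock) for 48 h at 37 °C. Settled cells were fixed with 80% TCA (16% final) and stained with 0.4% SRB in 1% acetic acid, then read at 515 nm. GI50 was calculated against time-zero and control wells.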

CCRF-CEM = assay: Cytotoxicity against human CCRF-CEM cells assessed as cell growth at 100 uM after 48 hrs by sulforhodamine B assay; conditions: read-out: Activity
Outline: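 CCRF-CEM suspension leukemia cells in RPMI 1640 with 5% FBS and 2 mM L-glutamine, plated 24 h before dosing. Five concentrations (0.01–100 µM) were applied from a DMSO stock for 48 h at 37 °C. Settled cells were fixed with 80% TCA (final 16%) and stained with SRB, with read-out at 515 nm. Percent growth was derived from time-zero and control absorbances.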

Cc1ccc2nc(Nc3c(C)cccc3C)sc2c1
GI50 (NCI-H322M): > 100000 nM
TGI (NCI-H322M): > 100 µM
CC50 (NCI-H322M): > 100 µM
growth at 100 µM (UACC-62 [1]): 37%
growth at 1 µM (OVCAR-8): 89%
LC50 (concentration killing 50% of cells present at time zero) (SK-MEL-2): > 100 µM
TGI (SK-MEL-2): > 100 µM
GI50 (HCT-116 [2]): 2300 nM
TGI (HCT-116 [2]): > 100000 nM
CC50 (HCT-116 [2]): > 100 µM
growth at 1 µM (SW-620): 49%
growth at 10 µM (HCT-116 [3]): 21%
GI50 (UACC-62 [4]): 1150 nM
TGI (UACC-62 [4]): > 100000 nM
CC50 (UACC-62 [4]): > 100 µM
GI50 (MDA-MB-468): 330 nM
TGI (MDA-MB-468): > 100000 nM
CC50 (MDA-MB-468): > 100 µM
growth at 100 µM (U-251): 31%
growth at 0.01 µM (HCT-116 [5]): 102%
growth at 100 µM (SK-MEL-5): 60%
growth at 10 µM (OVCAR-3): 52%
GI50 (HCC 2998): > 100000 nM
TGI (HCC 2998): > 100000 nM
CC50 (HCC 2998): > 100 µM
growth at 100 µM (MOLT-4): 86%
growth at 100 µM (T47D): 46%
growth at 10 µM (A498): 38%
growth at 0.1 µM (Malme-3M [6]): 103%
growth at 0.1 µM (SK-MEL-28): 92%
growth at 0.01 µM (Malme-3M [7]): 102%
growth at 1 µM (EKVX): 62%
growth at 0.1 µM (ACHN): 105%
GI50 (RPMI-8226): > 100000 nM
TGI (RPMI-8226): > 100 µM
CC50 (RPMI-8226): > 100 µM
growth at 100 µM (CCRF-CEM): 83%

Clc1cccc(Cl)c1Nc1nc2cccc(Cl)c2s1
GI50 (NCI-H322M): 1460 nM
TGI (NCI-H322M): 3.01 µM
CC50 (NCI-H322M): 6.19 µM
growth at 100 µM (UACC-62 [1]): -94%
growth at 1 µM (OVCAR-8): 58%
GI50 (SK-MEL-2): 1430 nM
TGI (SK-MEL-2): 3.35 µM
GI50 (HCT-116 [2]): 1010 nM
TGI (HCT-116 [2]): 2190 nM
CC50 (HCT-116 [2]): 4.75 µM
growth at 1 µM (SW-620): 69%
growth at 10 µM (HCT-116 [3]): -98%
GI50 (UACC-62 [4]): 1010 nM
TGI (UACC-62 [4]): 2370 nM
CC50 (UACC-62 [4]): 5.55 µM
GI50 (MDA-MB-468): 343 nM
TGI (MDA-MB-468): 1740 nM
CC50 (MDA-MB-468): 5.79 µM
growth at 100 µM (U-251): -50%
growth at 0.01 µM (HCT-116 [5]): 104%
growth at 100 µM (SK-MEL-5): -76%
growth at 10 µM (OVCAR-3): -96%
GI50 (HCC 2998): 1340 nM
TGI (HCC 2998): 2780 nM
CC50 (HCC 2998): 5.74 µM
growth at 100 µM (MOLT-4): -23%
growth at 100 µM (T47D): -64%
growth at 10 µM (A498): -53.6%
growth at 0.1 µM (Malme-3M [6]): 90%
growth at 0.1 µM (SK-MEL-28): 94%
growth at 0.01 µM (Malme-3M [7]): 101%
growth at 1 µM (EKVX): 15%
growth at 0.1 µM (ACHN): 98%
GI50 (RPMI-8226): 829 nM
TGI (RPMI-8226): 5.05 µM
CC50 (RPMI-8226): > 100 µM
growth at 100 µM (CCRF-CEM): -12%
